# Laboratory results from ChEMBL document CHEMBL3232844, “Synthesis and structure activity relationships of schweinfurthin indoles” (2014).
# What was measured:
# Assay type in all cases: functional
# [1] = Cytotoxicity against human UACC62 cells
# Summary of the method: (§1)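 Cell line run as part of the 60-cell-line screening panel; growth inhibition was reported as a GI50 for each line.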
# HCC 2998 = assay: Cytotoxicity against human HCC2998 cells
# Summary of the method: (§2)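 Tested in a 60-cell-line human tumor panel screen; the read-out is growth inhibition, reported as GI50 for each cell line.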
# HOP-62 = assay: Cytotoxicity against human HOP62 cells; summary of the method: as §2
# MDA-MB-231 = assay: Cytotoxicity against human MDA-MB-231 cells; summary of the method: as §2
# M14 = assay: Cytotoxicity against human M14 cells; summary of the method: as §2
# HL-60(TB) = assay: Cytotoxicity against human HL-60(TB) cells
# Summary of the method: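 Tested within the NCI 60-cell-line screen, with GI50 as the read-out. Values are the average of two independent experiments. The lowest concentration tested was 10 nM.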
# SN12C = assay: Cytotoxicity against human SN12C cells; summary of the method: as §2
# [2] = Cytotoxicity against human UACC257 cells; summary of the method: as §1
# KM12 = assay: Cytotoxicity against human KM12 cells; summary of the method: as §2
# [3] = Cytotoxicity against human UO31 cells; summary of the method: as §1
# SNB-75 = assay: Cytotoxicity against human SNB75 cells; summary of the method: as §1
# [4] = Cytotoxicity against human OVCAR8 cells; summary of the method: as §2
# 786-0 = assay: Cytotoxicity against human 786-0 cells; summary of the method: as §2
# MCF7 = assay: Cytotoxicity against human MCF7 cells; summary of the method: as §2
# NCI-H322M = assay: Cytotoxicity against human NCI-H322M cells; summary of the method: as §2
# TK-10 = assay: Cytotoxicity against human TK10 cells; summary of the method: as §1
# U-251 = assay: Cytotoxicity against human U251 cells; summary of the method: as §1
# A549 = assay: Cytotoxicity against human A549 cells; summary of the method: as §2
# RXF 393 = assay: Cytotoxicity against human RXF393 cells; summary of the method: as §2
# HT-29 = assay: Cytotoxicity against human HT-29 cells; summary of the method: as §2
# HCT-116 = assay: Cytotoxicity against human HCT116 cells; summary of the method: as §2
# A498 = assay: Cytotoxicity against human A498 cells; summary of the method: as §2
# BT-549 = assay: Cytotoxicity against human BT549 cells; summary of the method: as §2
# MDA-MB-435 = assay: Cytotoxicity against human MDA-MB-435 cells; summary of the method: as §2
# NCI-H226 = assay: Cytotoxicity against human NCI-H226 cells; summary of the method: as §2
# SK-MEL-2 = assay: Cytotoxicity against human SK-MEL-2 cells; summary of the method: as §2
# MDA-MB-468 = assay: Cytotoxicity against human MDA-MB-468 cells; summary of the method: as §2
# ACHN = assay: Cytotoxicity against human ACHN cells; summary of the method: as §2
# [5] = Cytotoxicity against human NCI-ADR-RES cells; summary of the method: as §2
# [6] = Cytotoxicity against human OVCAR4 cells; summary of the method: as §2
# NCI-H460 = assay: Cytotoxicity against human NCI-H460 cells; summary of the method: as §2
# SF-295 = assay: Cytotoxicity against human SF295 cells; summary of the method: as §2
# [7] = Cytotoxicity against human OVCAR3 cells; summary of the method: as §2
# SF-268 = assay: Cytotoxicity against human SF268 cells; summary of the method: as §2
# SK-OV-3 = assay: Cytotoxicity against human SKOV3 cells; summary of the method: as §2
# PC-3 = assay: Cytotoxicity against human PC3 cells; summary of the method: as §2
# CCRF-CEM = assay: Cytotoxicity against human CCRF-CEM cells
# LOX IMVI = assay: Cytotoxicity against human LOXIMVI cells; summary of the method: as §2
# SNB-19 = assay: Cytotoxicity against human SNB19 cells; summary of the method: as §2
# CAKI-1 = assay: Cytotoxicity against human Caki1 cells; summary of the method: as §2
# MOLT-4 = assay: Cytotoxicity against human MOLT4 cells; summary of the method: as §2
# SK-MEL-5 = assay: Cytotoxicity against human SK-MEL-5 cells; summary of the method: as §2
# SR = assay: Cytotoxicity against human SR cells; summary of the method: as §1
# [8] = read-out: pLC50 (the source's name) (converted)
smiles,measurement,setting,value
COc1cc(/C=C/c2cc(OC)c3c(C/C=C(\C)CCC=C(C)C)c[nH]c3c2)cc2c1O[C@]1(C)CC[C@@H](O)C(C)(C)[C@H]1C2,GI50,[1]; UACC-62,0.309 µM
same,CC50,"[1]; UACC-62, read-out: pLC50 (the source's name) (converted)",7.76 µM
same,TGI,"[1]; UACC-62, read-out: pTGI (converted)",1.48 µM
same,GI50,HCC 2998,11.5 µM
same,CC50,HCC 2998; [8],57.5 µM
same,TGI,HCC 2998; read-out: pTGI (converted),25.7 µM
same,GI50,HOP-62,1.07 µM
same,CC50,HOP-62; [8],22.4 µM
same,TGI,HOP-62; read-out: pTGI (converted),4.79 µM
same,GI50,MDA-MB-231,1.41 µM
same,LC50,MDA-MB-231,66.1 µM
same,TGI,MDA-MB-231; read-out: pTGI (converted),12.9 µM
same,GI50,M14,1.17 µM
same,CC50,M14; [8],8.51 µM
same,TGI,M14; read-out: pTGI (converted),3.16 µM
same,GI50,HL-60(TB),0.363 µM
same,CC50,HL-60(TB); [8],> 100 µM
same,TGI,HL-60(TB); read-out: pTGI (converted),10.5 µM
same,GI50,SN12C,6.76 µM
same,LC50,SN12C,63.1 µM
same,TGI,SN12C; read-out: pTGI (converted),23.4 µM
same,GI50,[2]; UACC-257,5.75 µM
same,CC50,"[2]; UACC-257, read-out: pLC50 (the source's name) (converted)",81.3 µM
same,TGI,"[2]; UACC-257, read-out: pTGI (converted)",25.7 µM
same,GI50,KM12,0.562 µM
same,CC50,KM12; [8],5.13 µM
same,TGI,KM12; read-out: pTGI (converted),1.95 µM
same,GI50,[3]; UO-31,0.631 µM
same,LC50,[3]; UO-31,> 100 µM
same,TGI,"[3]; UO-31, read-out: pTGI (converted)",14.1 µM
same,GI50,SNB-75,0.145 µM
same,CC50,SNB-75; [8],40.7 µM
same,TGI,SNB-75; read-out: pTGI (converted),0.692 µM
same,GI50,[4]; OVCAR-8,12.6 µM
same,CC50,"[4]; OVCAR-8, read-out: pLC50 (the source's name) (converted)",> 100 µM
same,TGI,"[4]; OVCAR-8, read-out: pTGI (converted)",36.3 µM
same,GI50,786-0,0.195 µM
same,LC50 (concentration killing 50% of cells),786-0,56.2 µM
same,TGI,786-0; read-out: pTGI (converted),1.86 µM
same,GI50,MCF7,1.02 µM
same,LC50,MCF7,12.6 µM
same,TGI,MCF7; read-out: pTGI (converted),3.39 µM
same,GI50,NCI-H322M,19.1 µM
same,CC50,NCI-H322M; [8],> 100 µM
same,TGI,NCI-H322M; read-out: pTGI (converted),> 100 µM
same,GI50,TK-10,4.27 µM
same,LC50,TK-10,> 100 µM
same,TGI,TK-10; read-out: pTGI (converted),46.8 µM
same,GI50,U-251,0.759 µM
same,CC50,U-251; [8],39.8 µM
same,TGI,U-251; read-out: pTGI (converted),12.9 µM
same,GI50,A549,1.66 µM
same,CC50,A549; [8],> 100 µM
same,TGI,A549; read-out: pTGI (converted),36.3 µM
same,GI50,RXF 393,0.055 µM
same,LC50,RXF 393,1 µM
same,TGI,RXF 393; read-out: pTGI (converted),0.251 µM
same,GI50,HT-29,0.447 µM
same,CC50,HT-29; [8],> 100 µM
same,TGI,HT-29; read-out: pTGI (converted),2.75 µM
same,GI50,HCT-116,0.933 µM
same,CC50,HCT-116; [8],43.7 µM
same,TGI,HCT-116; read-out: pTGI (converted),12.9 µM
same,GI50,A498,1.02 µM
same,CC50,A498; [8],16.6 µM
same,TGI,A498; read-out: pTGI (converted),3.72 µM
same,GI50,BT-549,0.589 µM
same,CC50,BT-549; [8],64.6 µM
same,TGI,BT-549; read-out: pTGI (converted),17.8 µM
same,GI50,MDA-MB-435,1.62 µM
same,CC50,MDA-MB-435; [8],> 100 µM
same,TGI,MDA-MB-435; read-out: pTGI (converted),17.4 µM
same,GI50,NCI-H226,8.32 µM
same,CC50,NCI-H226; [8],61.7 µM
same,TGI,NCI-H226; read-out: pTGI (converted),24.5 µM
same,GI50,SK-MEL-2,1 µM
same,CC50,SK-MEL-2; [8],63.1 µM
same,TGI,SK-MEL-2; read-out: pTGI (converted),9.77 µM
same,GI50,MDA-MB-468,1.32 µM
same,LC50,MDA-MB-468,33.1 µM
same,TGI,MDA-MB-468; read-out: pTGI (converted),8.51 µM
same,GI50,ACHN,0.661 µM
same,LC50 (concentration killing 50% of cells),ACHN,85.1 µM
same,TGI,ACHN; read-out: pTGI (converted),16.2 µM
same,GI50,[5],14.8 µM
same,CC50,[5]; [8],> 100 µM
same,TGI,[5]; read-out: pTGI (converted),> 100 µM
same,GI50,[6]; OVCAR-4,2.57 µM
same,CC50,"[6]; OVCAR-4, read-out: pLC50 (the source's name) (converted)",> 100 µM
same,TGI,"[6]; OVCAR-4, read-out: pTGI (converted)",70.8 µM
same,GI50,NCI-H460,1.17 µM
same,CC50,NCI-H460; [8],43.7 µM
same,TGI,NCI-H460; read-out: pTGI (converted),9.12 µM
same,GI50,SF-295; read-out: GI50,0.2 µM
same,GI50,SF-295; read-out: pGI50 (converted),0.204 µM
same,TGI,SF-295; read-out: pTGI (converted),0.575 µM
same,GI50,[7]; OVCAR-3,5.5 µM
same,CC50,"[7]; OVCAR-3, read-out: pLC50 (the source's name) (converted)",47.9 µM
same,TGI,"[7]; OVCAR-3, read-out: pTGI (converted)",20 µM
same,GI50,SF-268,1.41 µM
same,CC50,SF-268; [8],52.5 µM
same,TGI,SF-268; read-out: pTGI (converted),15.8 µM
same,GI50,SK-OV-3,1.23 µM
same,LC50,SK-OV-3,> 100 µM
same,TGI,SK-OV-3; read-out: pTGI (converted),13.8 µM
same,GI50,PC-3,0.447 µM
same,LC50,PC-3,> 100 µM
same,TGI,PC-3; read-out: pTGI (converted),17.8 µM
same,GI50,CCRF-CEM,0.295 µM
same,CC50,CCRF-CEM; [8],> 100 µM
same,GI50,LOX IMVI,1 µM
same,CC50,LOX IMVI; [8],7.59 µM
same,TGI,LOX IMVI; read-out: pTGI (converted),2.75 µM
same,GI50,SNB-19,1.7 µM
same,CC50,SNB-19; [8],58.9 µM
same,TGI,SNB-19; read-out: pTGI (converted),13.5 µM
same,GI50,CAKI-1,0.603 µM
same,LC50,CAKI-1,> 100 µM
same,TGI,CAKI-1; read-out: pTGI (converted),3.89 µM
same,GI50,MOLT-4,0.251 µM
same,CC50,MOLT-4; [8],> 100 µM
same,TGI,MOLT-4; read-out: pTGI (converted),0.851 µM
same,GI50,SK-MEL-5,0.525 µM
same,CC50,SK-MEL-5; [8],4.37 µM
same,TGI,SK-MEL-5; read-out: pTGI (converted),1.86 µM
same,GI50,SR,0.245 µM
same,CC50,SR; [8],> 100 µM
same,TGI,SR; read-out: pTGI (converted),1.48 µM
